Source: ChEMBL document CHEMBL1123311, “Synthesis and antitumor and antiviral properties of 5-halo- and 5-(trifluoromethyl)-2'-deoxyuridine 3',5'-cyclic monophosphates and neutral triesters” (1986)
Converted amounts (≈) assume the structure as drawn.

What was measured:
Human alphaherpesvirus 2 [1] = experiment: Evaluation of antiviral activity against Herpes simplex virus type 2 (HSV-2) strain G; assay type: functional
Method in brief: (§1)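 Virus-induced cytopathogenicity scored in primary rabbit kidney cell cultures. Value is the minimum concentration reducing cytopathogenicity by 50%. Cytotoxicity on uninfected cells was read as the minimal concentration causing a microscopically detectable change in normal cell morphology, tested up to 400 μg/mL.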

Human alphaherpesvirus 1 [2] = experiment: Evaluation of antiviral activity against Herpes simplex virus type 1 (HSV-1) strain KOS.; assay type: functional; method in brief: as §1
Vaccinia virus = experiment: Evaluation of antiviral activity against Vaccinia virus; assay type: functional; settings: Orthopoxvirus vaccinia; method in brief: as §1
[3] = test system: Vesicular stomatitis virus; experiment: Evaluation of antiviral activity against Vesicular stomatitis virus.; assay type: functional; method in brief: as §1
Human alphaherpesvirus 1 [4] = experiment: Evaluation of antiviral activity against Herpes simplex virus type 1 (HSV-1) strain McIntyre; assay type: functional; method in brief: as §1
Human alphaherpesvirus 2 [5] = experiment: Evaluation of antiviral activity against Herpes simplex virus type 2 (HSV-2) strain 196.; assay type: functional; method in brief: as §1
Human alphaherpesvirus 1 [6] = experiment: Evaluation of antiviral activity against Herpes simplex virus type 1 (HSV-1) strain F; assay type: functional; method in brief: as §1
Human alphaherpesvirus 2 [7] = experiment: Evaluation of antiviral activity against Herpes simplex virus type 2 (HSV-2) strain Lyons; assay type: functional; method in brief: as §1
L1210 [8] = experiment: Evaluation of antitumor activity against mutant murine leukemia L1210 cells; assay type: functional; settings: Mus musculus, read-out: ID50 (the source's name)
Method in brief: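 Proliferation of mutant murine leukemia L1210/BdUrd cells, selected from parental L1210/0 for growth in 260 μg/mL 5-bromo-2'-deoxyuridine. Value is the dose inhibiting proliferation by 50%.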

Raji = experiment: Evaluation of antitumor activity against thymidine kinase deficient Raji cell line; assay type: functional; settings: Homo sapiens, read-out: ID50 (the source's name)
L1210 [9] = experiment: Evaluation of cytostatic activity by using antitumor assays against murine leukemia L1210 cells; assay type: functional; settings: Mus musculus, read-out: ID50 (the source's name)
[10] = target: Thymidylate synthase (Mus musculus) (UniProt P07607); experiment: Compound was evaluated for the inhibition of L1210 thymidylate synthetase (L1210 dTMP)
Chain of Thymidylate synthase (Mus musculus) (P07607 whole entry, looked up): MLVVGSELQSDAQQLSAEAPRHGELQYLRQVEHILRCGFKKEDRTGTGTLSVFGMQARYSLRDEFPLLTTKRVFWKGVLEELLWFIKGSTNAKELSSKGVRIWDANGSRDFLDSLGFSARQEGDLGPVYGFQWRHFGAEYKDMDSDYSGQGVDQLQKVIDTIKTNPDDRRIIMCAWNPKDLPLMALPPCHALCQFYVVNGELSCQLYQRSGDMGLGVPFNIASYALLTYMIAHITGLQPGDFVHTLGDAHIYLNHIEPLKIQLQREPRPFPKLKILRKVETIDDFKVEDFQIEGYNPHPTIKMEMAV
Method in brief: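 Enzyme source was a partially purified extract of murine leukemia L1210 cells. The dTMP synthetase assay followed an earlier published method, and no reaction conditions are given here.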

Homo sapiens = species on record: Homo sapiens; experiment: Evaluation for antitumor activity against human lymphoblast Raji cells; assay type: functional; settings: for IC50: Homo sapiens, Raji, read-out: ID50 (the source's name)
[11] = target: Thymidylate synthase (Mus musculus) (UniProt P07607)
[12] = target: Thymidylate synthase (Mus musculus) (UniProt P07607); experiment: Compound was evaluated for the inhibition of L1210 Thymidylate synthase
Method in brief: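 Thymidylate (dTMP) synthetase inhibition measured with a partially purified extract of L1210 cells as the enzyme source.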

[13] = test system: Vesicular stomatitis virus; experiment: Compound was evaluated for the antiviral activity against Vesicular stomatitis virus.; assay type: functional; method in brief: as §1
Human alphaherpesvirus 1 [14] = experiment: Compound was evaluated for the antiviral activity against Herpes simplex virus type 1 (HSV-1) strain F; assay type: functional; settings: read-out: ID50 (the source's name); method in brief: as §1
Human alphaherpesvirus 1 [15] = experiment: Compound was evaluated for the antiviral activity against Herpes simplex virus type 1 (HSV-1) strain KOS.; assay type: functional; settings: read-out: ID50 (the source's name); method in brief: as §1

Row | Structure (SMILES) | MIC50 (Human alphaherpesvirus 2 [1]) [µg/mL] | MIC50 (Human alphaherpesvirus 1 [2]) [µg/mL] | MIC50 (Vaccinia virus) [µg/mL] | MIC50 [3] [µg/mL] | MIC50 (Human alphaherpesvirus 1 [4]) [µg/mL] | MIC50 (Human alphaherpesvirus 2 [5]) [µg/mL] | MIC50 (Human alphaherpesvirus 1 [6]) [µg/mL] | MIC50 (Human alphaherpesvirus 2 [7]) [µg/mL] | IC50 (L1210 [8]) [µg/mL] | IC50 (Raji) [µg/mL] | IC50 (L1210 [9]) [µg/mL] | Ki/Km [10] | IC50 (Homo sapiens) [µg/mL] | Ki/Km [11] | Ki/Km [12] | ID50 (Homo sapiens) [µg/mL] | MIC50 [13] [µg/mL] | IC50 (Human alphaherpesvirus 1 [14]) [µg/mL] | IC50 (Human alphaherpesvirus 1 [15]) [µg/mL]
1 | O=c1[nH]c(=O)n([C@H]2C[C@H](O)[C@@H](CO)O2)cc1/C=C/Br [BRIVUDINE] | 4 (≈ 12 µM) | 0.02 (≈ 0.06 µM) | 4 (≈ 12 µM) | > 400 | 0.07 (≈ 0.21 µM) | 70 (≈ 210 µM) | 0.02 (≈ 0.06 µM) | 7 (≈ 21 µM) |  |  |  |  |  |  |  |  |  |  | 
2 | N.O=c1[nH]c(=O)n([C@H]2C[C@@H]3O[PH](O)(O)OC[C@H]3O2)cc1F | ≥ 300 | > 400 | 1.5 | > 400 | > 400 | ≥ 400 | > 400 | ≥ 200 | 7.4 | 19 | 0.06 | 38 | 0.164 |  |  |  |  |  | 
3 | O=c1[nH]c(=O)n([C@H]2C[C@H](O)[C@@H](COP(=O)(O)O)O2)cc1/C=C/Br | 20 (≈ 48.4 µM) | 0.02 (≈ 0.0484 µM) | 7 (≈ 16.9 µM) | > 400 | 0.02 (≈ 0.0484 µM) | > 400 | 0.02 (≈ 0.0484 µM) | 100 (≈ 242 µM) |  |  |  |  |  |  |  |  |  |  | 
4 | O=c1[nH]c(=O)n([C@H]2C[C@H](O)[C@@H](COP(=O)(O)O)O2)cc1I | 0.4 (≈ 0.921 µM) | 0.2 (≈ 0.461 µM) | 0.2 (≈ 0.461 µM) | > 400 | 0.2 (≈ 0.461 µM) | 0.7 (≈ 1.61 µM) | 0.4 (≈ 0.921 µM) | 0.2 (≈ 0.461 µM) | > 500 | > 500 | 31 (≈ 71.4 µM) |  | 6.8 (≈ 15.7 µM) | 3.54 |  |  |  |  | 
5 | O=c1[nH]c(=O)n([C@H]2C[C@H](O)[C@@H](CO)O2)cc1I [IDOXURIDINE] | 0.2 (≈ 0.565 µM) | 0.2 (≈ 0.565 µM) | 0.2 (≈ 0.565 µM) | > 400 | 0.2 (≈ 0.565 µM) | 0.4 (≈ 1.13 µM) | 0.2 (≈ 0.565 µM) | 0.1 (≈ 0.282 µM) | > 500 | > 500 | 16 (≈ 45.2 µM) |  | 8 (≈ 22.6 µM) |  |  |  |  |  | 
6 | O=c1[nH]c(=O)n([C@H]2C[C@H](O)[C@@H](COP(=O)(O)O)O2)cc1F [5-FLUORODEOXYURIDYLATE] | 7 (≈ 21.5 µM) | 10 (≈ 30.7 µM) | 0.2 (≈ 0.613 µM) | > 200 | 10 (≈ 30.7 µM) | 100 (≈ 307 µM) | 10 (≈ 30.7 µM) | 20 (≈ 61.3 µM) | 3 (≈ 9.2 µM) | 2.41 (≈ 7.39 µM) | 0.003 (≈ 0.0092 µM) |  | 0.013 (≈ 0.0399 µM) |  | 0.018 |  |  |  | 
7 | N.O=c1[nH]c(=O)n([C@H]2C[C@@H]3O[PH](O)(O)OC[C@H]3O2)cc1I | 10 | 2 | 2 | > 400 | 7 | 20 | 2 | 7 | > 500 | > 500 | ≥ 500 |  | 54 |  | > 355 |  |  |  | 
8 | N.O=c1[nH]c(=O)n([C@H]2C[C@@H]3O[PH](O)(O)OC[C@H]3O2)cc1Br | 2 | 2 | 1 | > 400 | 2 | 20 | 2 | 2 | > 1000 | > 1000 | 457 |  | 224 |  | > 354 |  |  |  | 
9 | O=c1[nH]c(=O)n([C@H]2C[C@H](O)[C@@H](CO)O2)cc1F [FLOXURIDINE] | 8 (≈ 32.5 µM) | 6 (≈ 24.4 µM) | 0.1 (≈ 0.406 µM) | > 200 | 4 (≈ 16.2 µM) | 150 (≈ 609 µM) | 8 (≈ 32.5 µM) | 10 (≈ 40.6 µM) | 1.8 (≈ 7.31 µM) | 1.55 (≈ 6.3 µM) | 0.02 (≈ 0.0812 µM) |  | 0.004 (≈ 0.0162 µM) |  |  |  |  |  | 
10 | N.O=c1[nH]c(=O)n([C@H]2C[C@@H]3O[PH](O)(O)OC[C@H]3O2)cc1C(F)(F)F | 10 | 10 | 0.4 | > 400 | 10 | 40 | 20 | 10 | 22 | ≥ 500 | 0.116 |  | 1.81 |  | 30.4 |  |  |  | 
11 | COP1(=O)OC[C@H]2O[C@@H](n3cc(Br)c(=O)[nH]c3=O)C[C@@H]2O1 (stereo partly specified) | > 200 | > 200 | 10 (≈ 26.1 µM) | > 200 | > 200 | > 200 | > 200 | 70 (≈ 183 µM) | > 100 | > 100 | > 100 |  | > 100 |  |  |  |  |  | 
12 | O=c1[nH]c(=O)n([C@H]2C[C@@H]3OP(=O)(OCc4ccccc4)OC[C@H]3O2)cc1I (stereo partly specified) | 20 (≈ 39.5 µM) | 20 (≈ 39.5 µM) | 2 (≈ 3.95 µM) | > 200 | 20 (≈ 39.5 µM) | 70 (≈ 138 µM) | 7 (≈ 13.8 µM) | 7 (≈ 13.8 µM) | > 100 | > 100 | > 100 |  | > 100 |  |  | 69 (≈ 136 µM) |  |  | 
13 | O=c1[nH]c(=O)n([C@H]2C[C@H](O)[C@@H](COP(=O)(O)O)O2)cc1C(F)(F)F | 0.7 (≈ 1.86 µM) | 0.7 (≈ 1.86 µM) | 0.2 (≈ 0.532 µM) | > 400 | 0.4 (≈ 1.06 µM) | 0.7 (≈ 1.86 µM) | 0.7 (≈ 1.86 µM) | 0.6 (≈ 1.59 µM) | 38 (≈ 101 µM) | 212 (≈ 564 µM) | 0.017 (≈ 0.0452 µM) |  | 0.169 (≈ 0.449 µM) |  | 0.061 |  |  |  | 
14 | O=c1[nH]c(=O)n([C@H]2C[C@H](O)[C@@H](CO)O2)cc1Cl [CHLORODEOXYURIDINE] | 1 (≈ 3.81 µM) | 2 (≈ 7.61 µM) | 0.2 (≈ 0.761 µM) | > 400 | 2 (≈ 7.61 µM) | 2 (≈ 7.61 µM) | 0.7 (≈ 2.67 µM) | 2 (≈ 7.61 µM) | 339 (≈ 1290 µM) | > 1000 | 21.3 (≈ 81.1 µM) |  | 8.54 (≈ 32.5 µM) |  |  |  |  |  | 
15 | N.O=c1[nH]c(=O)n([C@H]2C[C@@H]3O[PH](O)(O)OC[C@H]3O2)cc1Cl | 40 | 20 | 2 |  | 100 | 150 | 100 | 20 | > 1000 | > 1000 | 337 | > 356 | 337 |  |  |  | > 400 |  | 
16 | O=c1[nH]c(=O)n([C@H]2C[C@H](O)[C@@H](CO)O2)cc1Br [BROXURIDINE] | 0.2 (≈ 0.651 µM) | 0.2 (≈ 0.651 µM) | 0.07 (≈ 0.228 µM) | > 400 | 0.2 (≈ 0.651 µM) | 0.2 (≈ 0.651 µM) | 0.2 (≈ 0.651 µM) | 0.07 (≈ 0.228 µM) | > 1000 | > 1000 | 33.8 (≈ 110 µM) |  | 17.5 (≈ 57 µM) |  |  |  |  |  | 
17 | O=c1[nH]c(=O)n([C@H]2C[C@H](O)[C@@H](CO)O2)cc1C(F)(F)F [TRIFLURIDINE] | 0.6 (≈ 2.03 µM) | 0.7 (≈ 2.36 µM) | 0.2 (≈ 0.675 µM) | > 40 | 0.7 (≈ 2.36 µM) | 1 (≈ 3.38 µM) | 0.7 (≈ 2.36 µM) | 1 (≈ 3.38 µM) | 47 (≈ 159 µM) | 180 (≈ 608 µM) | 0.006 (≈ 0.0203 µM) |  | 0.15 (≈ 0.506 µM) |  |  |  |  |  | 
18 | COP1(=O)OC[C@H]2O[C@@H](n3cc(I)c(=O)[nH]c3=O)C[C@@H]2O1 (stereo partly specified) | 300 (≈ 698 µM) |  | 20 (≈ 46.5 µM) | > 400 | 70 (≈ 163 µM) | 300 (≈ 698 µM) |  | 150 (≈ 349 µM) |  |  |  |  |  |  |  |  |  | 150 (≈ 349 µM) | 150 (≈ 349 µM)
19 | O=c1[nH]c(=O)n([C@H]2C[C@H](O)[C@@H](COP(=O)(O)O)O2)cc1Br | 0.2 (≈ 0.517 µM) | 0.2 (≈ 0.517 µM) | 0.07 (≈ 0.181 µM) | > 400 | 0.2 (≈ 0.517 µM) | 0.2 (≈ 0.517 µM) | 0.2 (≈ 0.517 µM) | 0.07 (≈ 0.181 µM) | 457 (≈ 1180 µM) | > 1000 | 34.6 (≈ 89.4 µM) |  | 26 (≈ 67.2 µM) |  | 2.16 |  |  |  | 
